Source: ChEMBL document CHEMBL5678817, “FTBMT, a Novel and Selective GPR52 Agonist, Demonstrates Antipsychotic-Like and Procognitive Effects in Rodents, Revealing a Potential Therapeutic Agent for Schizophrenia” (J Pharmacol Exp Ther, 2017)
Activity calls are given as the source filed them. The calls are words filed in the database; no cut-off is given here.

Columns and labels:
[1] = target: G-protein coupled receptor 52 (Mus musculus, UniProt P0C5J4); test: Agonist activity at mouse GPR52 expressed in CHO cells assessed as increase in intracellular cAMP level incubated for 30 mins by Alphascreen assay; assay type: functional, cell-based
In short: (§1)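 CHO cells stably expressing human, mouse or rat GPR52, plus naïve CHO cells, at 10,000 cells/well. Stimulated in cAMP assay buffer for 30 min at 37 °C. Intracellular cAMP read by AlphaScreen.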

[2] = target: G-protein coupled receptor 52 (Homo sapiens, UniProt Q9Y2T5); test: Agonist activity at human GPR52 expressed in CHO cells assessed as increase in intracellular cAMP level upto 10 uM incubated for 30 mins by Alphascreen assay; assay type: functional, cell-based; in short: as §1
[3] = target: G protein-coupled receptor 52 (Rattus norvegicus) (UniProt A0A8I5ZQK1); test: Agonist activity at rat GPR52 expressed in CHO cells assessed as increase in intracellular cAMP level upto 10 uM incubated for 30 mins by Alphascreen assay; assay type: cell-based; in short: as §1
[4] = target: Cholinesterase (Homo sapiens) (UniProt P06276); test: Inhibition of Choline esterase (unknown origin) at 10 uM relative to control
In short: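 Enzyme assay run by an outside lab as part of a 98-target screen of receptors, ion channels and enzymes. Single test concentration of 10 μM; read-out is percent inhibition of enzyme activity versus control, with negative values meaning activation.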

[5] = target: Nitric oxide synthase 1 (Homo sapiens) (UniProt P29475); test: Inhibition of nNOS (unknown origin) at 10 uM relative to control
In short: (§2)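 Binding and enzyme panel run by an outside contractor against receptors, ion channels and enzymes. Each assay used a single 10 μM test concentration, and results are expressed as percent inhibition. A negative value means stimulation of receptor activity or activation of enzyme activity.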

[6] = target: Phosphodiesterase 4 (Homo sapiens) (UniProt P27815+Q08499+Q07343+Q08493); test: Inhibition of PDE4 (unknown origin) at 10 uM relative to control; assay type: protein assay
In short: (§3)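 Enzyme activity assays from the same 98-target biochemical panel. Single test concentration of 10 µM. Read-out is % inhibition of enzyme activity relative to control; negative percentages indicate activation of the enzyme.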

[7] = target: Protein kinase C (PKC) (Homo sapiens) (UniProt O94806+P41743+P17252+P05129+Q05655+P05771+Q05513+Q02156+P24723+Q15139+Q04759); test: Inhibition of Protein kinase C (unknown origin) at 10 uM relative to control; assay type: protein assay; in short: as §3
[8] = target: Rho-associated protein kinase 1 (Homo sapiens) (UniProt Q13464); test: Inhibition of ROCK1 (unknown origin) at 10 uM relative to control; in short: as §3
[9] = target: Beta-3 adrenergic receptor (Homo sapiens) (UniProt P13945); test: Inhibition of Adrenergic beta3 (unknown origin) at 10 uM relative to control
In short: (§4)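 Single-point screen at 10 μM across receptor, ion channel and enzyme binding or activity assays. Expressed as percent inhibition versus control; negative values denote stimulation.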

[10] = target: Type-2 angiotensin II receptor (Homo sapiens) (UniProt P50052); test: Inhibition of AT2 receptor (unknown origin) at 10 uM relative to control; in short: as §4
[11] = organism: Homo sapiens; test: Inhibition of Calcium channel N-type (unknown origin) at 10 uM relative to control; in short: as §4
[12] = target: D(4) dopamine receptor (Homo sapiens) (UniProt P21917); test: Inhibition of Dopamine D4 receptor (unknown origin) at 10 uM relative to control
In short: (§5)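 Part of a 98-target external biochemical selectivity panel that used radioligand/receptor binding-type assays. Compound tested once at 10 µM. Results are reported as % inhibition versus control; negative values mean stimulation of receptor activity.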

[13] = organism: Homo sapiens; test: Inhibition of non-selective GABAB receptor (unknown origin) at 10 uM relative to control; in short: as §2
[14] = organism: Homo sapiens; test: Inhibition of GABAB1A receptor (unknown origin) at 10 uM relative to control; in short: as §5
[15] = organism: Homo sapiens; test: Inhibition of Imidazoline I2 receptor (unknown origin) at 10 uM relative to control; in short: as §5
[16] = organism: Homo sapiens; test: Inhibition of Nicotinic acetylcholine receptor (unknown origin) at 10 uM relative to control; in short: as §5
[17] = organism: Homo sapiens; test: Inhibition of KATP (unknown origin) at 10 uM relative to control; in short: as §5
[18] = target: Progesterone receptor (Homo sapiens) (UniProt P06401); test: Inhibition of Progesterone receptor (unknown origin) at 10 uM relative to control; in short: as §5
[19] = target: 5-hydroxytryptamine receptor 2B (Homo sapiens) (UniProt P41595); test: Inhibition of Serotonin 5-HT2B receptor (unknown origin) at 10 uM relative to control; in short: as §5
[20] = organism: Homo sapiens; test: Inhibition of Sigma receptor (unknown origin) at 10 uM relative to control; in short: as §5
[21] = organism: Homo sapiens; test: Inhibition of Sodium channel Site 2 (unknown origin) at 10 uM relative to control; in short: as §2
[22] = target: Substance-P receptor (Homo sapiens) (UniProt P25103); test: Inhibition of Tachykinin NK1 receptor (unknown origin) at 10 uM relative to control; in short: as §2
[23] = organism: Homo sapiens; test: Inhibition of dopamine receptor (unknown origin) at 10 uM relative to control; in short: as §2
[24] = target: Sodium-dependent noradrenaline transporter (Homo sapiens) (UniProt P23975); test: Inhibition of Norepinephrine transporter (unknown origin) at 10 uM relative to control; in short: as §5
[25] = target: G-protein coupled receptor 52 (Mus musculus) (UniProt P0C5J4); test: […] agonist activity at GPR52 in ICR mouse assessed as increase in DARPP-32 phosphorylation at thr34 residue upto 1 uM incubated for 5 mins; assay type: functional
In short: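 Acute 500 μm coronal NAc slices from male ICR mice (8–10 weeks) recovered 60 min at 30 °C in oxygenated Krebs-HCO3 pH 7.4 (adenosine deaminase for first 30 min). Exposed 5 min to 0.01–1 μM, frozen, denatured in 1% SDS with 50 mM NaF. Phospho-Thr34 and total DARPP32 quantified by Western blot densitometry; n = 9.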

[26] = test system: Mus musculus; test: Antipsychotic activity in wild type mouse assessed as increase in phosphorylated CREB level in striatum at 30 mg/kg, po incubated for 60 mins by ELISA analysis; assay type: functional, organism-based
[27] = test system: Mus musculus; test: Antipsychotic activity in GPR52 knockout ICR mouse assessed as inhibition of MK-801-induced hyperactivity at 30 mg/kg, po pretreated with compound for 1 hr followed by MK-801 addition and measured after 90 mins; assay type: functional, organism-based; conditions: time 150.0 min
[28] = test system: Mus musculus; test: Antipsychotic activity in C57BL/6N mouse assessed as increase in Arc mRNA expression at 3 to 100 mg/kg, po measured for 1 hr by qPCR analysis; assay type: functional, organism-based; conditions: dose 3-100 mg/kg
In short: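 Mice dosed orally at 3–100 mg/kg or vehicle. Tissues taken 1 h post-dose, NAc shell and striatum dissected, frozen on dry ice. IEG mRNA quantified by qPCR (absolute or ΔΔCt); n = 5–6; mean ± SEM.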

[29] = test system: Mus musculus; test: Antipsychotic activity in C57BL/6N mouse assessed as increase in c-fos positive cells in frontal cortex at 30 mg/kg, po measured for 2 hrs by immunohistochemistry analysis; assay type: functional, organism-based
[30] = test system: Mus musculus; test: Pro-cognitive activity in C57BL/6N mouse assessed as increase in Arc gene expression in hippocampus at 3 to 30 mg/kg, po […]; assay type: functional, organism-based; conditions: dose 3-30 mg/kg

Chain of G-protein coupled receptor 52 (Homo sapiens, UniProt Q9Y2T5) (Q9Y2T5 whole entry): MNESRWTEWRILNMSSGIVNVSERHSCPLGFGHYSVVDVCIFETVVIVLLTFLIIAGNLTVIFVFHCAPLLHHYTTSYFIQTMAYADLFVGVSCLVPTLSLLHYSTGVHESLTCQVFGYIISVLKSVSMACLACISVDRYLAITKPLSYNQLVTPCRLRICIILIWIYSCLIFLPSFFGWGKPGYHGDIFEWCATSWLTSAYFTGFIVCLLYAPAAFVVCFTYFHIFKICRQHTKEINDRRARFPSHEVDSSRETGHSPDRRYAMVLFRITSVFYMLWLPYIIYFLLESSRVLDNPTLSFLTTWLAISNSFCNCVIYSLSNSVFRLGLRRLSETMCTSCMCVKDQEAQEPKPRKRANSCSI
Chain of Type-2 angiotensin II receptor (Homo sapiens) (P50052 whole entry): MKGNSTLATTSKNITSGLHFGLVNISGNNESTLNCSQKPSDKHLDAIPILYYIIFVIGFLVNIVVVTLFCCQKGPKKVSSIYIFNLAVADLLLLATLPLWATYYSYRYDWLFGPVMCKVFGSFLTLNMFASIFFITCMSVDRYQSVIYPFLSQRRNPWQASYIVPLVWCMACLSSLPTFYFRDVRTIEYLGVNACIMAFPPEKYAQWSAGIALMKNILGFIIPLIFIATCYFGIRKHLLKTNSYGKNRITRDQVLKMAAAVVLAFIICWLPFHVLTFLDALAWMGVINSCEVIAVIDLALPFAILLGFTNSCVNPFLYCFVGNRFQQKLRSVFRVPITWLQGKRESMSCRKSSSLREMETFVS
Chain of Rho-associated protein kinase 1 (Homo sapiens) (Q13464 2-1354 limits assumed): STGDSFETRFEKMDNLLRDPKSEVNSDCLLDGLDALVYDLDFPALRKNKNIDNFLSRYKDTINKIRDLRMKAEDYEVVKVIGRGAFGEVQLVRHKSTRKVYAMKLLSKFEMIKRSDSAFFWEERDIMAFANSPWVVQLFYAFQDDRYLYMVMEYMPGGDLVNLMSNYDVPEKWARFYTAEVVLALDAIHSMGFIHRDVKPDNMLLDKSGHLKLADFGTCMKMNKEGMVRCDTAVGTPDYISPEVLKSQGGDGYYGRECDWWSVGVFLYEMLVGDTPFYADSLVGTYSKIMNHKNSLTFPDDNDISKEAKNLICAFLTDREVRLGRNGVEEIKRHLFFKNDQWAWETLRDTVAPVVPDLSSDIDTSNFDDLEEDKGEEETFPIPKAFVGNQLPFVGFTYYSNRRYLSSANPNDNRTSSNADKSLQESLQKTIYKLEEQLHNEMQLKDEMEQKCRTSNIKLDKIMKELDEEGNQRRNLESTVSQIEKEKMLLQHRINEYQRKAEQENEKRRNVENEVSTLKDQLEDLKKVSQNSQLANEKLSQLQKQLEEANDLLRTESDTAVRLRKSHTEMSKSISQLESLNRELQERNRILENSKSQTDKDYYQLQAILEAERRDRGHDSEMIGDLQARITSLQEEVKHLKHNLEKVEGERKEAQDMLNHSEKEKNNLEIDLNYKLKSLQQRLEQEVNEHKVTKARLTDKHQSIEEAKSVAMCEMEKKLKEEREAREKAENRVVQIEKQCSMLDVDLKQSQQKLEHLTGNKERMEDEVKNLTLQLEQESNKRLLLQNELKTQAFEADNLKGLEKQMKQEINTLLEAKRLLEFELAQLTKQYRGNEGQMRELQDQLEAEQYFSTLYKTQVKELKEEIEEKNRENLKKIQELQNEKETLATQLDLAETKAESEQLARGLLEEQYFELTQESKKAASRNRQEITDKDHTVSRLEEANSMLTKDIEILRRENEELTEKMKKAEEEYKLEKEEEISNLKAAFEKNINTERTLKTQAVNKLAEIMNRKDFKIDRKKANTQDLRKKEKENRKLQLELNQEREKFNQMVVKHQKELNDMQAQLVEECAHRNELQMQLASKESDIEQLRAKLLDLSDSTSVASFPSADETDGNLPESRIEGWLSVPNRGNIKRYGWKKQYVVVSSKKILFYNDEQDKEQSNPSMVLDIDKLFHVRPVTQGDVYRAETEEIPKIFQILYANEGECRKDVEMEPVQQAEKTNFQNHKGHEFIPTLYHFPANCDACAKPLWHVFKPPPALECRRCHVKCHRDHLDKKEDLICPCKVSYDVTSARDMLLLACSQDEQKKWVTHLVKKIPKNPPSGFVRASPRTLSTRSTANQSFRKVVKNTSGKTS
Chain of D(4) dopamine receptor (Homo sapiens) (P21917 whole entry): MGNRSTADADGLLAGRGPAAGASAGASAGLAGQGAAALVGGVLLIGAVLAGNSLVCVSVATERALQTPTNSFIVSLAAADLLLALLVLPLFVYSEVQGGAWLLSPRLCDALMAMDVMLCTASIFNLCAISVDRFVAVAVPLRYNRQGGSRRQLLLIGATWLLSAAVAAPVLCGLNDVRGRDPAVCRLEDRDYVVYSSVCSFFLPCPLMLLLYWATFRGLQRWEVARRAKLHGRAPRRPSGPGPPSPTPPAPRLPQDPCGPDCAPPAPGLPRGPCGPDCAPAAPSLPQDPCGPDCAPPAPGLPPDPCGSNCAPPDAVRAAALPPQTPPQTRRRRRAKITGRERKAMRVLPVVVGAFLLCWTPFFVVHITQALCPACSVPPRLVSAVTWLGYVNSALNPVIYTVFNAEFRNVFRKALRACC
Chain of Beta-3 adrenergic receptor (Homo sapiens) (P13945 whole entry, looked up): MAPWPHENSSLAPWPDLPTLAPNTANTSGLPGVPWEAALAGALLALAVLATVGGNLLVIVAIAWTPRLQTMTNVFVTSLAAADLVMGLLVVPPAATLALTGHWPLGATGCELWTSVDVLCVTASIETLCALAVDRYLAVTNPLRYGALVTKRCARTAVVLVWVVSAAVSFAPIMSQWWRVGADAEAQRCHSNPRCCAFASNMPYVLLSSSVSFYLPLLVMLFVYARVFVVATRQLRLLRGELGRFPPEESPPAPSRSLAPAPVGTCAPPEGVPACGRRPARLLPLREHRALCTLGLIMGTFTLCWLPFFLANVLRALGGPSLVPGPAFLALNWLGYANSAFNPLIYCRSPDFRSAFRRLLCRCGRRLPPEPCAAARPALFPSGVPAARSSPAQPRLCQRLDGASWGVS
Chain of Cholinesterase (Homo sapiens) (P06276 whole entry): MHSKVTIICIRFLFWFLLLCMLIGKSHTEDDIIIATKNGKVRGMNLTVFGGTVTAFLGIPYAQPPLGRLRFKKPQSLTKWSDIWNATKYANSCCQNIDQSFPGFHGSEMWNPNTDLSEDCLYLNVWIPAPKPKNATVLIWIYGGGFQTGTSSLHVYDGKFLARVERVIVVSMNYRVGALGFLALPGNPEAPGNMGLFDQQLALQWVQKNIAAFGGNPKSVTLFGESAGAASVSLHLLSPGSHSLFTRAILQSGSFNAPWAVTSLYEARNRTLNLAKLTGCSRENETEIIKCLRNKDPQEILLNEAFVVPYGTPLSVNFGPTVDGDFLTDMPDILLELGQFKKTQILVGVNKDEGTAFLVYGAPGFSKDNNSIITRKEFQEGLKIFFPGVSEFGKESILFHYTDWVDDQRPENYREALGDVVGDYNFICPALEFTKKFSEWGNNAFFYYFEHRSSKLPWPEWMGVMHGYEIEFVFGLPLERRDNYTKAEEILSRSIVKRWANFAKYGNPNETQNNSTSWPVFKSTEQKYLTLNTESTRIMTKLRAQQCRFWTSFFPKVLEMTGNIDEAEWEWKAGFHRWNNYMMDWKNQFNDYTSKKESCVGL
Chain of Substance-P receptor (Homo sapiens) (P25103 whole entry): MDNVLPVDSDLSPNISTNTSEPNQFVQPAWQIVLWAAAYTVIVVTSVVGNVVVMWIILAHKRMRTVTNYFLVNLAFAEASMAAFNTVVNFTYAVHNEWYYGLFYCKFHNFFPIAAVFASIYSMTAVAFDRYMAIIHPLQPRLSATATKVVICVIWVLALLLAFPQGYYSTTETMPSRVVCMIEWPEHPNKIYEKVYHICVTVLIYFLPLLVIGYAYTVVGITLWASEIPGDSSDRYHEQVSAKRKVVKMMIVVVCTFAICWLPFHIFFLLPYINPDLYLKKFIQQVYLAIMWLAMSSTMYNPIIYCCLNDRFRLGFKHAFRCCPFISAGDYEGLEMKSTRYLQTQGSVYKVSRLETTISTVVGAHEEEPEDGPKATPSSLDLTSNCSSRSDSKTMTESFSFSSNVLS
Chain of G-protein coupled receptor 52 (Mus musculus) (P0C5J4 whole entry): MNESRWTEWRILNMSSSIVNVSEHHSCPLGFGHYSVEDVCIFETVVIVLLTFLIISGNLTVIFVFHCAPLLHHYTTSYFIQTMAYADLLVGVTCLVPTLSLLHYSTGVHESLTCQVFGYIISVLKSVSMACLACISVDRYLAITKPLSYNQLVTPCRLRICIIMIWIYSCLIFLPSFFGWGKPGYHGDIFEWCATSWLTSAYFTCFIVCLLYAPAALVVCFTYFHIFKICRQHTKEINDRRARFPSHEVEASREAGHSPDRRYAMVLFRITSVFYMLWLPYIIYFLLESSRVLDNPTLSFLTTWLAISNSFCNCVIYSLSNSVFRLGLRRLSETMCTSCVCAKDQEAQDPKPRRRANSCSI
Chain of G-protein coupled receptor 52 (Mus musculus, UniProt P0C5J4) (P0C5J4 whole entry): as above
Chain of G protein-coupled receptor 52 (Rattus norvegicus) (A0A8I5ZQK1 as listed by the source): as the sequence (P0C5J4 whole entry) above, with M14V, E250D, E333Q, A342G, Q348R counted along it

## Cc1cc(-n2nc(Cc3cc(F)cc(C(F)(F)F)c3)nc2C)ccc1C(N)=O [TP-024]
[1]
  EC50: 141 nM
[2]
  Activity: inactive
[3]
  Activity: inactive
[4]
  inhibition: 18%
[5]
  inhibition: 11%
[6]
  inhibition: 6%
[7]
  inhibition: -5%
[8]
  inhibition: 9%
[9]
  inhibition: 0%
[10]
  inhibition: 1%
[11]
  inhibition: -9%
[12]
  inhibition: 3%
[13]
  inhibition: 0%
[14]
  inhibition: 5%
[15]
  inhibition: 6%
[16]
  inhibition: -2%
[17]
  inhibition: -1%
[18]
  inhibition: 4%
[19]
  inhibition: 6%
[20]
  inhibition: 28%
[21]
  inhibition: 1%
[22]
  inhibition: 4%
[23]
  inhibition: -1%
[24]
  inhibition: 10%
[25]
  Activity: Active
[26]
  Activity: Active
[27]
  Activity: inactive
[28]
  Activity: Active
[29]
  Activity: Active
[30]
  Activity: Active
